In brackets after ≈: the same amount, converted by molar mass.
Tests used:
[1] = biological target: MAP kinase-activated protein kinase 2 (Homo sapiens, UniProt P49137); experiment: Inhibition of MK2 pretreated for 30 mins before substrate addition measured after 2 hrs by IMAP assay
THP-1 [2] = experiment: Antiinflammatory activity in human THP1 cells assessed as inhibition of LPS-induced TNFalpha production at 10 uM treated 30 mins before LPS challenge measured after 4 hrs by ELISA; assay type: functional
[3] = Kinetic solubility of the compound at pH 7.4; assay type: physicochemical; details: buffer
[4] = Half life in human liver microsomes; assay type: ADME, Microsome
[5] = Plasma protein binding in plasma; assay type: ADME, cell-free; details: read-out: PPB (converted)
[6] = AUC in rat at 4 umol/kg, iv; assay type: ADME, organism-based; details: plasma
Rattus norvegicus [7] = experiment: Antiinflammatory activity in sc dosed rat assessed as inhibition of LPS-induced TNFalpha production in serum administered 1 hr before LPS challenge measured after 1.5 hrs by ELISA
[8] = Half life in rat liver microsomes; assay type: ADME, Microsome
Rattus norvegicus [9] = experiment: Antiinflammatory activity in rat assessed as inhibition of LPS-induced TNFalpha production in serum at 30 mg/kg, sc administered 1 hr before LPS challenge measured after 1.5 hrs by ELISA
PBMC = experiment: Antiinflammatory activity in human PBMC cells assessed as inhibition of LPS-induced TNFalpha production treated 30 mins before LPS challenge measured after 4 hrs by ELISA; assay type: functional, cell-based
Rattus norvegicus [10] = experiment: Antiinflammatory activity in rat assessed as inhibition of LPS-induced TNFalpha production in serum at 12.5 mg/kg, iv administered 1 hr before LPS challenge measured after 1.5 hrs by ELISA
THP-1 [11] = experiment: Antiinflammatory activity in human THP1 cells assessed as inhibition of LPS-induced TNFalpha production treated 30 mins before LPS challenge measured after 4 hrs by ELISA; assay type: functional, cell-based
Outline: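 THP1 cells seeded at 1.5 × 10^5 per well in DMEM F12 and rested ≥18 h at 37 °C, 5–7% CO2, humidified. Compounds added in DMSO (0.1% final) for 30 min, then LPS added. After 4 h at 37 °C, TNFα in the culture medium was quantified by ELISA. EC50 from duplicates per dilution.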

[12] = AUC in rat at 10 umol/kg, po; assay type: ADME, organism-based; details: plasma
Outline: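 Rat PK after oral dosing at 10 µmol/kg; exposure expressed as AUC.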

Rattus norvegicus [13] = experiment: Antiinflammatory activity in rat assessed as inhibition of LPS-induced TNFalpha production in serum at 10 mg/kg, sc administered 1 hr before LPS challenge measured after 1.5 hrs by ELISA
[14] = AUC in rat at 10 umol/kg, sc; assay type: ADME, organism-based; details: plasma
Outline: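 Rat PK after subcutaneous dosing at 10 µmol/kg; exposure expressed as AUC.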

[15] = Permeability across human Caco2 cells; assay type: ADME, cell-based; details: Caco-2, read-out: permeability
[16] = Permeability of the compound by PAMPA; assay type: ADME; details: read-out: permeability

MAP kinase-activated protein kinase 2, sequence (P49137 whole entry): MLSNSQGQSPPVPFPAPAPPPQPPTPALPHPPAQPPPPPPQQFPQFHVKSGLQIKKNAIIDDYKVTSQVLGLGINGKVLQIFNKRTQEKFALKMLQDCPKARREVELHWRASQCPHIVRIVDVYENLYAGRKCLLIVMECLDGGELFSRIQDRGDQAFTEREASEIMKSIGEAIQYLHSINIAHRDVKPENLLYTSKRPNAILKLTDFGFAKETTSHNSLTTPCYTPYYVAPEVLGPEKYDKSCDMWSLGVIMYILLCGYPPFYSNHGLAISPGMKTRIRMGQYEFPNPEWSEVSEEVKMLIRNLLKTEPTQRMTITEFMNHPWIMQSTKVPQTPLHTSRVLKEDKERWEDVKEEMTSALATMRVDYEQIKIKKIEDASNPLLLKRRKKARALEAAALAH

SMILES | EC50 [1] | inhibition at 10 µM (THP-1 [2]) | solubility kinetic [3] | half-life [4] | fraction unbound [5] | half-life [8] | other results
O=C1NCC2(CCCC2)c2[nH]c(-c3ccnc(-c4cnc5ccccc5c4)n3)cc21 | 234 nM | 50% |  |  |  |  | 
O=C1NCC2(CCNCC2)c2[nH]c(-c3ccnc(-c4cnc5ccccc5c4)n3)cc21 | 6 nM |  | 23 µg/mL (≈ 56 µM) |  |  |  | 
O=C1NCC2(CCNCC2)c2[nH]c(-c3ccnc(-c4ccc5c(c4)OCO5)n3)cc21 |  |  | 37 µg/mL (≈ 91.7 µM) | 91 min | 0.03 | > 120 min | AUC [6]: 1.26 µM·h; inhibition (Rattus norvegicus [7]): Dose-dependent effect; inhibition in vivo at 30 mg/kg (Rattus norvegicus [9]): 85%; EC50 (PBMC): 260 nM; inhibition in vivo at 12.5 mg/kg (Rattus norvegicus [10]): 92%; EC50 (THP-1 [11]): 980 nM; AUC [12]: 0.016 µM·h; inhibition in vivo at 10 mg/kg (Rattus norvegicus [13]): 54%; AUC [14]: 2.71 µM·h
NCC1CNC(=O)c2cc(-c3ccnc(-c4cnc5ccccc5c4)c3)nn21 (configuration not stated) | 151 nM |  |  |  |  |  | 
NCCn1nc(-c2ccnc(-c3cnc4ccccc4c3)c2)cc1C(=O)O | 28 nM | 7% | 33 µg/mL (≈ 91.8 µM) |  |  |  | 
O=C1NCCc2[nH]c(-c3ccnc(-c4cnc5ccccc5c4)c3)cc21 |  | 38% |  | 35 min | 0.003 | 40 min | Papp [15]: 0.5 ×10⁻⁶ cm/s; Papp [16]: 0.6 ×10⁻⁶ cm/s
